Each block holds one molecule with its values, some of them ahead of it. The source made the active and inactive calls. The rule behind the calls is not given here. Positions of bridges follow the written chain, without caps; N, C: chain ends. Non-standard residues stand in square brackets, D forms with d. Residues, ends and D or L forms follow the SMILES beside them. ξ: configuration not given here. Phe(4-guanidino) = N=C(N)Nc1ccc(C[C@H](N)C(=O)O)cc1; ξNle = CCCCC(N)C(=O)O
Legend:
Cathepsin G = target: T1, Cathepsin G (Homo sapiens, UniProt P08311); experiment: Inhibition of human cathepsin G using Suc-AAPF-MCA as substrate after 30 mins
T1 sequence (P08311 whole entry): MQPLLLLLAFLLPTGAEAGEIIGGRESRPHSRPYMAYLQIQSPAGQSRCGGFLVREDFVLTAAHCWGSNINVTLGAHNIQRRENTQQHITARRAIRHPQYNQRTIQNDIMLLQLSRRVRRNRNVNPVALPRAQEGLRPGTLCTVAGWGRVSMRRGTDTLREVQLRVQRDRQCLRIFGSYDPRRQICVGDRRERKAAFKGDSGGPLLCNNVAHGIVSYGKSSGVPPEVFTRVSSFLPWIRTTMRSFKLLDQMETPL

[1] = Inhibition of bovine trypsin using Tos-GPR-AMC as substrate preincubated for 30 mins followed by substrate addition
Kallikrein-7 = Kallikrein-7 (Homo sapiens, UniProt P49862); experiment: Inhibition of recombinant KLK7 (unknown origin) expressed in zymogen form in Pichia pastorisstrain X-33 using KHLY-pNA as substrate after 30 mins
Sequence of Kallikrein-7 (P49862 whole entry): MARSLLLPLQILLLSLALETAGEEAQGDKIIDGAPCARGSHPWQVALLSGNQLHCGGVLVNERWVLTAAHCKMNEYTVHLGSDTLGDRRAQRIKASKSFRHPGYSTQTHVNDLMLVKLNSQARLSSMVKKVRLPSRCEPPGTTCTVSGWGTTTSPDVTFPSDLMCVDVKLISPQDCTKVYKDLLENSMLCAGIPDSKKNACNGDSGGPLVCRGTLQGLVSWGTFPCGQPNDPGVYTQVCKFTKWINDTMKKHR
Outline: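 Pro-KLK7 from Pichia supernatant was cation-exchange purified, activated with enterokinase (37°C, 2 h), repurified, and active-site titrated with α1-antitrypsin. After 30 min room-temperature equilibration with inhibitor, pNA hydrolysis was followed at 405 nm for 5 min in Tris/NaCl/Triton buffer pH 8.0 with 10% acetonitrile. Morrison Ki came from three independent triplicate runs.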

[2] = Selectivity ratio of Ki for rat mast cell chymase to Ki for human cathepsin G
Outline: (§1)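 Each Ki was determined after 30 min room-temperature protease–inhibitor equilibration, with chromogenic (405 nm) or fluorogenic (360/460 nm) substrate readout in Tris/NaCl buffer pH 8.0. Morrison Ki was fitted by non-linear regression, three independent triplicate experiments, and the off-target Ki was divided by the cathepsin G Ki.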

Myeloblastin = target: T2, Myeloblastin (Homo sapiens, UniProt P24158); experiment: Inhibition of human PR3 using Suc(OMe)-AAPV-MCA as substrate after 30 mins
T2 sequence (P24158 whole entry): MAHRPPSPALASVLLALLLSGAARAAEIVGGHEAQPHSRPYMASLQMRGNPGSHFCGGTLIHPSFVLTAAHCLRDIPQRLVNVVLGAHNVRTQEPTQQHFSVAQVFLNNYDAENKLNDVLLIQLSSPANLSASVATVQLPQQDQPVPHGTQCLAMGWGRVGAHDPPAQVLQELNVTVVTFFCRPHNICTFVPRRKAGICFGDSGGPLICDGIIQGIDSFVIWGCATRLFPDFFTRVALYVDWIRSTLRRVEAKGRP
Outline: (§2)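 Protease and inhibitor equilibrated 30 min at room temperature, then MCA substrate added in assay buffer (0.15 M NaCl, 0.1 M Tris·HCl pH 8.0, 0.005% Triton X-100). Fluorescence was read at ex 360/em 460 nm over 10 min. Morrison Ki was fitted by non-linear regression from three independent triplicate experiments.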

[3] = Inhibition of bovine chymotrypsin using Suc(OMe)-AAPV-MCA as substrate after 30 mins; design: species or system Bos taurus; outline: as §2
[4] = target: T3, Myeloblastin (Homo sapiens) (UniProt P24158); experiment: Inhibition of human PR3 at 10000 nM using Suc(OMe)-AAPV-MCA as substrate after 30 mins relative to control
T3 sequence (whole entry): T2 sequence (P24158 whole entry)

Homo sapiens [5] = species on record: Homo sapiens; experiment: Selectivity ratio of Ki for human neutrophil elastase to Ki for human cathepsin G; outline: as §1
[6] = Selectivity ratio of Ki for bovine chymotrypsin to Ki for human cathepsin G; outline: as §1
Chymase = target: T4, Chymase (Rattus norvegicus, UniProt P50339); experiment: Inhibition of rat mast cell chymase using Suc-AAPF-pNA as substrate after 30 mins
T4 sequence (P50339 whole entry): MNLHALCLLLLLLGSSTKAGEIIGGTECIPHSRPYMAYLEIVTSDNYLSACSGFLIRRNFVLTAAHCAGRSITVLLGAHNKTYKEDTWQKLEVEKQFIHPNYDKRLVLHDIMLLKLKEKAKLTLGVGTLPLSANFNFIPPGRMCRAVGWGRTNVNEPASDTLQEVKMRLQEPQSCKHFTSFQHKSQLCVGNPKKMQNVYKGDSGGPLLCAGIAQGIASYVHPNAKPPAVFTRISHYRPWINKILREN
Outline: (§3)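 Inhibitor and protease were preincubated 30 min at room temperature. pNA substrate release was read at 405 nm for 5 min in 0.15 M NaCl, 0.1 M Tris·HCl pH 8.0, 0.005% Triton X-100, with 10% acetonitrile. Morrison Ki was obtained by non-linear regression from three independent triplicate experiments.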

Homo sapiens [7] = species on record: Homo sapiens; experiment: Selectivity ratio of Ki for recombinant KLK7 (unknown origin) to Ki for human cathepsin G; outline: as §1
Neutrophil elastase = target: T5, Neutrophil elastase (Homo sapiens, UniProt P08246); experiment: Inhibition of human neutrophil elastase using Suc(OMe)-AAPV-pNA as substrate after 30 mins; outline: as §3
T5 sequence (P08246 whole entry): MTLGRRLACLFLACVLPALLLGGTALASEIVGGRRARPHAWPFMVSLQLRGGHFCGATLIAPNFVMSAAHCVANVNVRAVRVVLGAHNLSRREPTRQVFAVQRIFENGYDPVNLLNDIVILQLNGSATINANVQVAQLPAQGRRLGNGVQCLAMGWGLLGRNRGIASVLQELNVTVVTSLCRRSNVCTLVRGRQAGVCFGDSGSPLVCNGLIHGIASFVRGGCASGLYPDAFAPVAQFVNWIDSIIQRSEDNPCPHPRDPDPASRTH

Homo sapiens [8] = species on record: Homo sapiens; experiment: Selectivity ratio of Ki for human PR3 to Ki for human cathepsin G; outline: as §1
[9] = Selectivity ratio of Ki for bovine trypsin to Ki for human cathepsin G; outline: as §1
Prothrombin [10] = target: T6, Prothrombin (Homo sapiens, UniProt P00734); experiment: Inhibition of human alpha-thrombin using Glt-Gly-Arg-MCA as substrate after 30 mins; outline: as §2
Homo sapiens [11] = species on record: Homo sapiens; experiment: Selectivity ratio of Ki for human alpha-thrombin to Ki for human cathepsin G; outline: as §1
Bos taurus = species on record: Bos taurus; experiment: Inhibition of bovine chymotrypsin at 10000 nM using Suc(OMe)-AAPV-MCA as substrate after 30 mins relative to control
Prothrombin [12] = target: T6, Prothrombin; experiment: Inhibition of human alpha-thrombin at 10000 nM using Glt-Gly-Arg-MCA as substrate after 30 mins
Homo sapiens [13] = species on record: Homo sapiens; experiment: Selectivity ratio of Ki for human plasmin to Ki for human cathepsin G; outline: as §1
[14] = target: T7, Cathepsin G (Homo sapiens) (UniProt P08311); experiment: Inhibition of human cathepsin G assessed as decrease in angiotensin-2 generation from angiotensin-1 at 100 nM after 1.5 to 3 hrs by RP-UPLC/mass spectroscopic method; conditions: in the assay text read “1.5 to 5 hrs” for “1.5 to 3 hrs”
T7 sequence (whole entry): T1 sequence (P08311 whole entry)
Outline: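 Cathepsin G (10 nM) was incubated with angiotensin I (10 µM) in assay buffer, with or without inhibitor at 100 nM. Aliquots were taken at 1.5, 3 and 5 h and quenched with 2% TFA. Angiotensin I cleavage and angiotensin II formation were analysed by RP-UPLC and electrospray mass spectrometry.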

[15] = Inhibition of bovine trypsin using Boc-QAR-MCA as substrate after 30 mins; design: species or system Bos taurus; outline: as §2
Plasminogen [16] = target: T8, Plasminogen (Homo sapiens, UniProt P00747); experiment: Inhibition of human plasmin using Ac-RM(O2)YRpNA as substrate after 30 mins; outline: as §3
T8 sequence (P00747 97-580 limits assumed): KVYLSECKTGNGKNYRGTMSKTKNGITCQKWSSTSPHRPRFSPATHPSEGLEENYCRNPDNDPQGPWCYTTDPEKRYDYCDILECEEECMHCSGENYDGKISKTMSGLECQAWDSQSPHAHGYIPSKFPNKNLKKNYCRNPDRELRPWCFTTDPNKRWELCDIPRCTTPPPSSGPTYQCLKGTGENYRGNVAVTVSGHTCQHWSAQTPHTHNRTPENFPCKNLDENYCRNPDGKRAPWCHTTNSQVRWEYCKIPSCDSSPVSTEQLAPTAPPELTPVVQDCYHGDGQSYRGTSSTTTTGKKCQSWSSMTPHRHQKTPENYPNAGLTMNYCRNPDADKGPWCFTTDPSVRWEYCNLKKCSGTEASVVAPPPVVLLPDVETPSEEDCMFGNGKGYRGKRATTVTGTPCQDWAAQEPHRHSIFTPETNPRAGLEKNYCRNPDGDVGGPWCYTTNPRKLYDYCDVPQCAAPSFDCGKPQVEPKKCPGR
T8 sequence (P00747 581-810 limits assumed): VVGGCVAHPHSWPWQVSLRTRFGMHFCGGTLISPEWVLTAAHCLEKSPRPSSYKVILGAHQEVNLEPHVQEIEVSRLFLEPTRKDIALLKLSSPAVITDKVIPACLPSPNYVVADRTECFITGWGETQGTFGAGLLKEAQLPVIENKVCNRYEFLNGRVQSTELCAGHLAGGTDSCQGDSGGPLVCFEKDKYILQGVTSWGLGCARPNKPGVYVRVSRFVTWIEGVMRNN

Plasminogen [17] = target: T8, Plasminogen; experiment: Inhibition of human plasmin at 10000 nM using Ac-RM(O2)YRpNA as substrate after 30 mins

- Ki (Kallikrein-7): 130 nM
- Ratio Ki [2]: 4.5
- Ki (Myeloblastin): > 10000 nM
- Ki [3]: 140 nM
- inhibition [4]: < 20%
- Ratio Ki (Homo sapiens [5]): 5200
- Ki (Cathepsin G): 1.7 nM
- Ratio Ki [6]: 83
- Ki (Chymase): 7.7 nM
- Ratio Ki (Homo sapiens [7]): 76
- Ki (Neutrophil elastase): 8900 nM
- Ratio Ki (Homo sapiens [8]): > 5900
Compound: CCCCC1NC(=O)[C@@H]2CSSC[C@H](NC(=O)[C@H]([C@@H](C)CC)NC(=O)[C@@H]3CCCN3C(=O)[C@@H]3CCCN3C(=O)[C@H](CC(=O)O)NC(=O)[C@H](CO)NC(=O)[C@H](Cc3ccccc3)NC1=O)C(=O)N[C@@H](Cc1ccccc1)C(=O)N1CCC[C@H]1C(=O)N[C@@H](CC(N)=O)C(=O)NCC(=O)N[C@@H]([C@@H](C)O)C(=O)N2 (stereo partly drawn) (cyclo(CFPNGTC[ξNle]FSDPPI); disulfide 1-7)

- Ki (Kallikrein-7): 69 nM
- Ki (Myeloblastin): > 10000 nM
- Ki [3]: 1.9 nM
- inhibition [4]: < 20%
- Ratio Ki (Homo sapiens [5]): 13000
- Ki (Cathepsin G): 0.89 nM
- Ratio Ki [6]: 2.1
- Ratio Ki (Homo sapiens [7]): 78
- Ki (Neutrophil elastase): 12000 nM
- Ratio Ki (Homo sapiens [8]): > 11000
Compound: CCCCC1NC(=O)[C@@H]2CSSC[C@H](NC(=O)[C@H]([C@@H](C)CC)NC(=O)[C@@H]3CCCN3C(=O)[C@@H]3CCCN3C(=O)[C@H]([C@@H](C)CC)NC(=O)[C@H](CO)NC(=O)[C@H](Cc3ccccc3)NC1=O)C(=O)N[C@@H](Cc1ccccc1)C(=O)N1CCC[C@H]1C(=O)N[C@@H](CC(N)=O)C(=O)NCC(=O)N[C@@H]([C@@H](C)O)C(=O)N2 (stereo partly drawn) (cyclo(CFPNGTC[ξNle]FSIPPI); disulfide 1-7)

- Ki (Kallikrein-7): 740 nM
- Ratio Ki [2]: 12000
- Ki (Myeloblastin): > 10000 nM
- Ki [3]: > 10000 nM
- Ratio Ki [9]: 360
- Ki (Prothrombin [10]): > 10000 nM
- Ratio Ki (Homo sapiens [11]): > 6300
- inhibition [4]: < 20%
- Ratio Ki (Homo sapiens [5]): 27000
- Ki (Cathepsin G): 1.6 nM
- inhibition (Bos taurus): < 20%
- inhibition (Prothrombin [12]): < 20%
- Ratio Ki (Homo sapiens [13]): > 6300
- Ratio Ki [6]: > 6300
- inhibition [14]: Active
- Ki [15]: 580 nM
- Ki (Chymase): 19600 nM
- Ratio Ki (Homo sapiens [7]): 460
- Ki (Plasminogen [16]): > 10000 nM
- Ki (Neutrophil elastase): 43000 nM
- inhibition (Plasminogen [17]): < 20%
- Ratio Ki (Homo sapiens [8]): > 6300
Compound: CCCCC1NC(=O)[C@@H]2CSSC[C@H](NC(=O)[C@H]([C@@H](C)CC)NC(=O)[C@@H]3CCCN3C(=O)[C@@H]3CCCN3C(=O)[C@H](CC(=O)O)NC(=O)[C@H](CO)NC(=O)[C@H](Cc3ccc(NC(=N)N)cc3)NC1=O)C(=O)N[C@@H](Cc1ccccc1)C(=O)N1CCC[C@H]1C(=O)N[C@@H](CC(N)=O)C(=O)NCC(=O)N[C@@H]([C@@H](C)O)C(=O)N2 (stereo partly drawn) (cyclo(CFPNGTC[ξNle][Phe(4-guanidino)]SDPPI); disulfide 1-7)

Continued, molecule first:

Compound: CC[C@H](C)[C@@H]1NC(=O)[C@@H]2CCCN2C(=O)[C@@H]2CCCN2C(=O)[C@H]([C@@H](C)CC)NC(=O)[C@H](CO)NC(=O)[C@H](CCCCN)NC(=O)[C@H]([C@@H](C)O)NC(=O)[C@@H]2CSSC[C@H](NC1=O)C(=O)N[C@@H](Cc1ccccc1)C(=O)N1CCC[C@H]1C(=O)N[C@@H](CC(=O)O)C(=O)NCC(=O)N[C@@H](CCCNC(=N)N)C(=O)N2
- Ki (Cathepsin G): 730 nM
- Ki [1]: 0.0017 nM

Compound: CC[C@H](C)[C@@H]1NC(=O)[C@@H]2CCCN2C(=O)[C@@H]2CCCN2C(=O)[C@H](CC(=O)O)NC(=O)[C@H](CO)NC(=O)[C@H](CCCNC(=N)N)NC(=O)[C@H]([C@@H](C)O)NC(=O)[C@@H]2CSSC[C@H](NC1=O)C(=O)N[C@@H](CC(N)=O)C(=O)N1CCC[C@H]1C(=O)N[C@@H](CC(N)=O)C(=O)NCC(=O)N[C@@H]([C@@H](C)O)C(=O)N2 (cyclo(CNPNGTCTRSDPPI); disulfide 1-7)
- Ki (Cathepsin G): 12 nM

Compound: CC[C@H](C)[C@@H]1NC(=O)[C@@H]2CCCN2C(=O)[C@@H]2CCCN2C(=O)[C@H]([C@@H](C)CC)NC(=O)[C@H](CO)NC(=O)[C@H](CCCNC(=N)N)NC(=O)[C@H]([C@@H](C)O)NC(=O)[C@@H]2CSSC[C@H](NC1=O)C(=O)N[C@@H](CC(N)=O)C(=O)N1CCC[C@H]1C(=O)N[C@@H](CC(N)=O)C(=O)NCC(=O)N[C@@H]([C@@H](C)O)C(=O)N2 (cyclo(CNPNGTCTRSIPPI); disulfide 1-7)
- Ki (Cathepsin G): 490 nM

From ChEMBL document CHEMBL4052586, “Design of Potent and Selective Cathepsin G Inhibitors Based on the Sunflower Trypsin Inhibitor-1 Scaffold” (J Med Chem, 2017)
